In ChEMBL document CHEMBL1123755, “Conformationally defined adrenergic agents. 5. Resolution, absolute configuration, and pharmacological characterization of the enantiomers of 2-(5,6-dihydroxy-1,2,3,4-tetrahydro-1-naphthyl)imidazoline: a potent agonist at alpha-adrenoceptors” (J Med Chem, 1987) one finds E max, Index and Ki data, which are given here for three compounds.

What is called Ki is the equilibrium dissociation constant of an inhibitor or competing ligand from its target. A higher Ki goes with a looser hold on the target.

Experiment [1] in a line: E max value expressed as percent maximum response of the tissue(PBZ-DSV) to norepinephrine. In outline:
(§1)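 Dog saphenous vein strips in Krebs buffer (pH 7.40, 95% O2/5% CO2, 37 °C), 2 g preload, isometric contraction. After equilibration and maximal NE (10⁻⁴ M) contraction, washed 60 min, exposed to PBZ 10⁻⁷ M for 30 min, washed 60 min. Control cumulative NE curve, then after 45–60 min washout, cumulative agonist curve. Molar ED50; index = ED50 NE / ED50 compound; Emax as % of NE maximum.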

Experiment [2] is described as follows: Ratio of ED50 of norepinephrine to that in rabbit aorta. The class given is functional. The method in brief:
(§2)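 Helical rabbit aortic strip in 10-mL bath of Krebs buffer (pH 7.4, 37 ± 0.5 °C), 2 g initial tension, force-transducer contraction. Cumulative dose–response to NE (10⁻⁸ to 10⁻³ M), each dose to plateau. Washed every 10–15 min for 60–90 min and reset to 2 g before the test compound series. Molar ED50; index = ED50 NE / ED50 compound; Emax as % of NE maximum.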

Experiment [3] can be described thus: E max value expressed as percent maximum response of the tissue(rabbit aorta) to norepinephrine. The class given is tissue-based. In outline: as §2
Experiment [4] can be described thus: Ratio of ED50 of norepinephrine to that in PBZ-DSV. The class given is functional. The method in brief:
as §1

Experiment [5] deals with T1, Adrenergic receptor alpha-2 (Rattus norvegicus, UniProt P22086+P19328+P22909).
T1 sequence (P22086 whole entry): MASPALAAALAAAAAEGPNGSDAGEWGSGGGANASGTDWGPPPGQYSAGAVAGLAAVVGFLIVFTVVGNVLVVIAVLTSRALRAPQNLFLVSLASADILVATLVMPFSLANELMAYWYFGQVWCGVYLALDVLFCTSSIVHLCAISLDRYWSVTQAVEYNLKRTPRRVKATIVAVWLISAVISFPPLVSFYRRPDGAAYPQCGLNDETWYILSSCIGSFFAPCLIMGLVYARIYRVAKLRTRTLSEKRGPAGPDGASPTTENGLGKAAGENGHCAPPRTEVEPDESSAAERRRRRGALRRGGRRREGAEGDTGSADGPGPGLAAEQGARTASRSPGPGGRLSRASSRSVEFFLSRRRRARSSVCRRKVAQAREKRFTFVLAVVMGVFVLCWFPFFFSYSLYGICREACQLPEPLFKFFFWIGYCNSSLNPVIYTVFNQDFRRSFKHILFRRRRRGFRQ
T1 sequence (P19328 whole entry): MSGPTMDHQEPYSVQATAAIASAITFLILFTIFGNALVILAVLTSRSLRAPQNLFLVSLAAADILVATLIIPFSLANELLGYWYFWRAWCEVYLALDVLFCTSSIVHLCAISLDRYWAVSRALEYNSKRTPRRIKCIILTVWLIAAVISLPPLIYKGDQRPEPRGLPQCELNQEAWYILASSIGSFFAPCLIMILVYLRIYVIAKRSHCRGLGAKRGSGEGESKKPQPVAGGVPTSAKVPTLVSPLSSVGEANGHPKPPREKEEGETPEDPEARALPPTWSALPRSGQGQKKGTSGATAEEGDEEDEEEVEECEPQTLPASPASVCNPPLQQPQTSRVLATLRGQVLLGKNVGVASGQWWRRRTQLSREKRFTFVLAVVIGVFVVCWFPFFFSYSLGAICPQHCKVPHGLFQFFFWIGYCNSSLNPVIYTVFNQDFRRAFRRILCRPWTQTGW
T1 sequence (P22909 whole entry): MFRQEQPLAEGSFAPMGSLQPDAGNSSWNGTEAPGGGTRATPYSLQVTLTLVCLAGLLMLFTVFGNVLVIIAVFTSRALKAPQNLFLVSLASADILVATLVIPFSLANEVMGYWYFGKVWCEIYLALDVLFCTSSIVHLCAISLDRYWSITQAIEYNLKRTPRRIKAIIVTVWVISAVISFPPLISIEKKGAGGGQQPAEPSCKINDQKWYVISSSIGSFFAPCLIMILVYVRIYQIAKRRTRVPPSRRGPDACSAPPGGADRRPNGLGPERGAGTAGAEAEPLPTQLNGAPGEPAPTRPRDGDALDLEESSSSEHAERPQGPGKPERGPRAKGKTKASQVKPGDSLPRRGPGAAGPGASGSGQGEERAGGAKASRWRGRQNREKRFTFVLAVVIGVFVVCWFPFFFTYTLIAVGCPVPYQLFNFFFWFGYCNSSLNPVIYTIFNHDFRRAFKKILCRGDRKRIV
The experiment is described as follows: Binding affinity for alpha-2 adrenergic receptor in rat cortex using [3H]rauwolscine. In outline:
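Pooled male Sprague–Dawley rat cerebral cortex membranes (50–150 µg/mL protein) in 50 mM Tris-HCl pH 7.7. [3H]rauwolscine, 2 h at 0 °C, 1.0 mL final volume; nonspecific binding with phentolamine 10⁻⁵ M. GF/B filtration, scintillation counting. At least four concentrations (10⁻¹⁰–10⁻³ M) run in duplicate; IC50 by logit plot; Ki by Cheng–Prusoff.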

The target of experiment [6] is T2, Adrenergic receptor alpha-1 (Rattus norvegicus, UniProt P15823+P23944+P43140).
T2 sequence (P15823 whole entry): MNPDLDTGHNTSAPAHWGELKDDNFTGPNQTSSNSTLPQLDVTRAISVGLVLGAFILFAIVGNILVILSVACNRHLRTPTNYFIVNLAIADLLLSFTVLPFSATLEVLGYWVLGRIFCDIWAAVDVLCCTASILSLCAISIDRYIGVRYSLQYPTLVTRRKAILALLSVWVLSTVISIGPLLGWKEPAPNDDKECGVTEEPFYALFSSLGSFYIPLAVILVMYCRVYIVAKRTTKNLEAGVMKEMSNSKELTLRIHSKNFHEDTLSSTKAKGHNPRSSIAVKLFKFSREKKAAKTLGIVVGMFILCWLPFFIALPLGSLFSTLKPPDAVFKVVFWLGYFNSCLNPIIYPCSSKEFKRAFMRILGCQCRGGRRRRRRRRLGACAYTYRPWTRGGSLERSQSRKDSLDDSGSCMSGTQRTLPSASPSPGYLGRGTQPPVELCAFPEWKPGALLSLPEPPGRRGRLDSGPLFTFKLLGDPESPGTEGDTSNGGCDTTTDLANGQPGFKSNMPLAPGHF
T2 sequence (P23944 whole entry): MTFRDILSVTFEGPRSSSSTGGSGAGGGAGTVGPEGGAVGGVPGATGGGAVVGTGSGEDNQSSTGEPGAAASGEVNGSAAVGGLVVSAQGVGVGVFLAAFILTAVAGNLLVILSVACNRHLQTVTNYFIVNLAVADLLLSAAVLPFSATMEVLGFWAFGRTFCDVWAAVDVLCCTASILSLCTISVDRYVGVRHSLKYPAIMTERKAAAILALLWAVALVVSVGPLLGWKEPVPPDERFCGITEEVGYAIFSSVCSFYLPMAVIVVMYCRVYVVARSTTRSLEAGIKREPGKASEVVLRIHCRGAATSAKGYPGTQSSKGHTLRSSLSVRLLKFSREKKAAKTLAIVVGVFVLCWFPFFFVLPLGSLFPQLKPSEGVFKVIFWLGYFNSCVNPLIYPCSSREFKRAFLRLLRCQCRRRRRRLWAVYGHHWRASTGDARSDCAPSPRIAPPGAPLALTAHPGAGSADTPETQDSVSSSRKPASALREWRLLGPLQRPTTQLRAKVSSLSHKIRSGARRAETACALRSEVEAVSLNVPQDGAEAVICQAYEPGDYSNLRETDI
T2 sequence (P43140 whole entry): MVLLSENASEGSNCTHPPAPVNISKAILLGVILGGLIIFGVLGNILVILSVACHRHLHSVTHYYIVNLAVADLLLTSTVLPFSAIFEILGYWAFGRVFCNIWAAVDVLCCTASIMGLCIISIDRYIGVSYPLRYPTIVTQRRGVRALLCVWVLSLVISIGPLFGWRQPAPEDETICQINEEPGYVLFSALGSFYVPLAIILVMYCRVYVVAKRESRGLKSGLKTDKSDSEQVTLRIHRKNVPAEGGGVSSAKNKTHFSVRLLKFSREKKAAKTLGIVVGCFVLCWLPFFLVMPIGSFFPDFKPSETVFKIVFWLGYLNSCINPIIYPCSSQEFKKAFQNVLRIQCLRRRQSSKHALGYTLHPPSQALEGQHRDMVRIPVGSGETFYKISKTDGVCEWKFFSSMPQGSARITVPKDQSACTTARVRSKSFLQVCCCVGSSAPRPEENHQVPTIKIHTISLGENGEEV
Description: Binding affinity for alpha-1 adrenergic receptor in rat liver using [3H]prazosin. The method in brief: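 Pooled male Sprague–Dawley rat liver membranes (50–150 µg/mL protein) in 50 mM Tris-HCl pH 7.7. [3H]prazosin, 50 min at 25 °C, 1.0 mL final volume; nonspecific binding with phentolamine 10⁻⁵ M. GF/B filtration, scintillation counting. At least four concentrations (10⁻¹⁰–10⁻³ M) run in duplicate; IC50 by logit plot; Ki by Cheng–Prusoff.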

In the case of `Oc1ccc2c(c1O)CCCC2C1=NCCN1` (racemic), the E max in experiment [1] came to 102; in experiment [3], 114. For the same compound, the Index is 13 in experiment [2] and 184 in experiment [4].

As to `Oc1ccc2c(c1O)CCC[C@@H]2C1=NCCN1`, the results for the E max in experiment [1] and in experiment [3] were 74 and 94, respectively. The Ki in experiment [5] is 28 nM; in experiment [6], 817 nM. The Index came to 1 in experiment [2] and 15.4 in experiment [4].

On to `Oc1ccc2c(c1O)CCC[C@H]2C1=NCCN1`, for which the E max amounted to 102 in experiment [1] and 128 in experiment [3]. Besides, the Ki in experiment [5] came to 0.55 nM; in experiment [6], 523 nM. Further, the Index turned out to be 29 in experiment [2] and 248 in experiment [4].
